Assay results published in ChEMBL document CHEMBL1629494, “New amino acid esters of salicylanilides active against MDR-TB and other microbes” (Eur J Med Chem, 2010).
Converted amounts (≈) assume the structure as drawn.

What was measured:
Assay type in all cases: functional
Mycobacterium kansasii [1] = assay: Antimycobacterial activity against Mycobacterium kansasii 6509/96 after 14 days by micromethod; details: 6509/96, 336 h
Procedure, shortened: (§1)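 Micromethod in Sula semisynthetic medium, with compounds added as DMSO solutions at 1000, 500, 250, 125, 62, 32, 16, 8, 4, 2, 1, 0.5, 0.25. Inoculum dilutions: H37Rv 10^-3; M. avium 330/88 10^-5; M. kansasii 235/80 10^-4; M. kansasii 6509/96 10^-5. Incubated at 37 °C, read at 14 and 21 days, and at 7 days for M. kansasii. MIC was the lowest concentration inhibiting growth.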

Staphylococcus aureus [2] = assay: Antibacterial activity against Staphylococcus aureus CCM 4516/08 after 48 hrs by broth microdilution method; details: CCM 4516/08, 48 h
Procedure, shortened: (§2)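 Broth microdilution following […], with twofold compound dilutions in Mueller-Hinton bouillon. Incubated 24 and 48 h at 35 °C in the dark in a humid atmosphere. MIC (IC80) was taken as ≥80% growth reduction versus control, read visually and photometrically.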

Trichosporon beigelii [3] = assay: Antifungal activity against Trichosporon beigelii 1188 after 24 hrs by broth microdilution method; details: Trichosporon beigelii, 1188, 24 h
Pichia kudriavzevii [4] = assay: Antifungal activity against Candida krusei E28 after 48 hrs by broth microdilution method; details: E28, 48 h
Candida albicans [5] = assay: Antifungal activity against Candida albicans ATCC 44859 after 24 hrs by broth microdilution method; details: ATCC 44859, 24 h
Candida tropicalis [6] = assay: Antifungal activity against Candida tropicalis 156 after 48 hrs by broth microdilution method; details: Candida tropicalis, 156, 48 h
Candida albicans [7] = assay: Antifungal activity against Candida albicans ATCC 44859 after 48 hrs by broth microdilution method; details: ATCC 44859, 48 h
[8] = system: Mycobacterium tuberculosis; assay: Antimycobacterial activity against Mycobacterium tuberculosis H37Rv 331/88 after 14 days by micromethod; details: H37Rv 331/88, 336 h; procedure, shortened: as §1
[9] = system: Mycobacterium tuberculosis; assay: Antimycobacterial activity against Mycobacterium tuberculosis H37Rv 331/88 after 21 days by micromethod; details: H37Rv 331/88, 504 h; procedure, shortened: as §1
Lichtheimia corymbifera [10] = assay: Antifungal activity against Absidia corymbifera 272 after 24 hrs by broth microdilution method; details: Lichtheimia corymbifera, 272, 24 h
Klebsiella pneumoniae [11] = assay: Antibacterial activity against Klebsiella pneumoniae D11750/08 after 48 hrs by broth microdilution method; details: D11750/08, 48 h; procedure, shortened: as §2
[12] = system: Mycobacterium tuberculosis; assay: Antimycobacterial activity against drug-sensitive Mycobacterium tuberculosis
Mycobacterium kansasii [13] = assay: Antimycobacterial activity against Mycobacterium kansasii 6509/96 after 7 days by micromethod; details: 6509/96, 168 h; procedure, shortened: as §1
Mycobacterium kansasii [14] = assay: Antimycobacterial activity against Mycobacterium kansasii 235/80 after 7 days by micromethod; details: 235/80, 168 h; procedure, shortened: as §1
Mycobacterium avium [15] = assay: Antimycobacterial activity against multidrug-resistant Mycobacterium avium 330/88 after 14 days by micromethod; details: 330/88, 336 h; procedure, shortened: as §1
Staphylococcus aureus [16] = assay: Antibacterial activity against methicillin-resistant Staphylococcus aureus H5996/08 after 48 hrs by broth microdilution method; details: H5996/08, 48 h; procedure, shortened: as §2
Mycobacterium kansasii [17] = assay: Antimycobacterial activity against Mycobacterium kansasii
Candida tropicalis [18] = assay: Antifungal activity against Candida tropicalis 156 after 24 hrs by broth microdilution method; details: Candida tropicalis, 156, 24 h
Escherichia coli [19] = assay: Antibacterial activity against Escherichia coli CCM 4517 after 48 hrs by broth microdilution method; details: CCM 4517, 48 h; procedure, shortened: as §2
Aspergillus fumigatus [20] = assay: Antifungal activity against Aspergillus fumigatus 231 after 48 hrs by broth microdilution method; details: Aspergillus fumigatus, 231, 48 h
Mycobacterium kansasii [21] = assay: Antimycobacterial activity against Mycobacterium kansasii 235/80 after 14 days by micromethod; details: 235/80, 336 h; procedure, shortened: as §1
Staphylococcus aureus [22] = assay: Antibacterial activity against methicillin-resistant Staphylococcus aureus H5996/08 after 24 hrs by broth microdilution method; details: H5996/08, 24 h; procedure, shortened: as §2
Lichtheimia corymbifera [23] = assay: Antifungal activity against Absidia corymbifera 272 after 48 hrs by broth microdilution method; details: Lichtheimia corymbifera, 272, 48 h
Nakaseomyces glabratus [24] = assay: Antifungal activity against Candida glabrata 20/I after 48 hrs by broth microdilution method
Mycobacterium avium [25] = assay: Antimycobacterial activity against multidrug-resistant Mycobacterium avium 330/88 after 21 days by micromethod; details: 330/88, 504 h; procedure, shortened: as §1
Pichia kudriavzevii [26] = assay: Antifungal activity against Candida krusei E28 after 24 hrs by broth microdilution method; details: E28, 24 h
Enterococcus sp. [27] = assay: Antibacterial activity against Enterococcus sp. J14365/08 after 24 hrs by broth microdilution method; details: J14365/08, 24 h; procedure, shortened: as §2
[28] = system: Trichophyton mentagrophytes; assay: Antifungal activity against Trichophyton mentagrophytes after 24 hrs by broth microdilution method
Trichosporon beigelii [29] = assay: Antifungal activity against Trichosporon beigelii 1188 after 48 hrs by broth microdilution method; details: Trichosporon beigelii, 1188, 48 h
Nakaseomyces glabratus [30] = assay: Antifungal activity against Candida glabrata 20/I after 24 hrs by broth microdilution method
[31] = system: Staphylococcus epidermidis; assay: Antibacterial activity against Staphylococcus epidermidis H6966/08 after 48 hrs by broth microdilution method; details: H6966/08, 48 h; procedure, shortened: as §2
[32] = system: Trichophyton mentagrophytes; assay: Antifungal activity against Trichophyton mentagrophytes after 48 hrs by broth microdilution method
Klebsiella pneumoniae [33] = assay: Antibacterial activity against Klebsiella pneumoniae D11750/08 after 24 hrs by broth microdilution method; details: D11750/08, 24 h; procedure, shortened: as §2
Mycobacterium avium [34] = assay: Antimycobacterial activity against Mycobacterium avium
[35] = system: Staphylococcus epidermidis; assay: Antibacterial activity against Staphylococcus epidermidis H6966/08 after 24 hrs by broth microdilution method; details: H6966/08, 24 h; procedure, shortened: as §2
Escherichia coli [36] = assay: Antibacterial activity against Escherichia coli CCM 4517 after 24 hrs by broth microdilution method; details: CCM 4517, 24 h; procedure, shortened: as §2
Mycobacterium kansasii [37] = assay: Antimycobacterial activity against Mycobacterium kansasii 6509/96 after 21 days by micromethod; details: 6509/96, 504 h; procedure, shortened: as §1
Mycobacterium kansasii [38] = assay: Antimycobacterial activity against Mycobacterium kansasii 235/80 after 21 days by micromethod; details: 235/80, 504 h; procedure, shortened: as §1
Aspergillus fumigatus [39] = assay: Antifungal activity against Aspergillus fumigatus 231 after 24 hrs by broth microdilution method; details: Aspergillus fumigatus, 231, 24 h
Staphylococcus aureus [40] = assay: Antibacterial activity against Staphylococcus aureus CCM 4516/08 after 24 hrs by broth microdilution method; details: CCM 4516/08, 24 h; procedure, shortened: as §2
Enterococcus sp. [41] = assay: Antibacterial activity against Enterococcus sp. J14365/08 after 48 hrs by broth microdilution method; details: J14365/08, 48 h; procedure, shortened: as §2

Work on `CC(=O)N[C@@H](Cc1ccccc1)C(=O)Oc1ccc(Cl)cc1C(=O)Nc1ccc(Cl)cc1` yielded an MIC (Mycobacterium kansasii [1]) of 4 µM (≈ 1.89 µg/mL), an MIC (Staphylococcus aureus [2]) of over 125 µM and an MIC (Trichosporon beigelii [3]) of 3.9 µM (≈ 1.84 µg/mL). The MIC (Pichia kudriavzevii [4]) was over 125 µM, the MIC (Candida albicans [5]) was over 125 µM and the MIC (Candida tropicalis [6]) was over 125 µM. For the same molecule, the MIC (Candida albicans [7]) was over 125 µM, the MIC [8] was 4 µM (≈ 1.89 µg/mL) and the MIC [9] was 4 µM (≈ 1.89 µg/mL). For the same molecule, the MIC (Lichtheimia corymbifera [10]) was 3.9 µM (≈ 1.84 µg/mL), the MIC (Klebsiella pneumoniae [11]) was over 125 µM and the MIC [12] was 1 µM (≈ 0.471 µg/mL). For the same molecule, the MIC (Mycobacterium kansasii [13]) was 2 µM (≈ 0.943 µg/mL), the MIC (Mycobacterium kansasii [14]) was 4 µM (≈ 1.89 µg/mL) and the MIC (Mycobacterium avium [15]) was 8 µM (≈ 3.77 µg/mL). The MIC (Staphylococcus aureus [16]) was over 125 µM, the MIC (Mycobacterium kansasii [17]) was 1 µM (≈ 0.471 µg/mL) and the MIC (Candida tropicalis [18]) was over 125 µM. It also gave an MIC (Escherichia coli [19]) of over 125 µM, an MIC (Aspergillus fumigatus [20]) of 125 µM (≈ 58.9 µg/mL) and an MIC (Mycobacterium kansasii [21]) of 4 µM (≈ 1.89 µg/mL). The MIC (Staphylococcus aureus [22]) was 125 µM (≈ 58.9 µg/mL), the MIC (Lichtheimia corymbifera [23]) was 15.6 µM (≈ 7.36 µg/mL) and the MIC (Nakaseomyces glabratus [24]) was over 125 µM. For the same molecule, the MIC (Mycobacterium avium [25]) was 16 µM (≈ 7.54 µg/mL), the MIC (Pichia kudriavzevii [26]) was over 125 µM and the MIC (Enterococcus sp. [27]) was 125 µM (≈ 58.9 µg/mL). For the same molecule, the MIC [28] was 31.2 µM (≈ 14.7 µg/mL), the MIC (Trichosporon beigelii [29]) was 3.9 µM (≈ 1.84 µg/mL) and the MIC (Nakaseomyces glabratus [30]) was over 125 µM. It also gave an MIC [31] of over 125 µM, an MIC [32] of 62.5 µM (≈ 29.5 µg/mL) and an MIC (Klebsiella pneumoniae [33]) of over 125 µM. For the same molecule, the MIC (Mycobacterium avium [34]) was 1 µM (≈ 0.471 µg/mL), the MIC [35] was 125 µM (≈ 58.9 µg/mL) and the MIC (Escherichia coli [36]) was over 125 µM. For the same molecule, the MIC (Mycobacterium kansasii [37]) was 8 µM (≈ 3.77 µg/mL), the MIC (Mycobacterium kansasii [38]) was 4 µM (≈ 1.89 µg/mL) and the MIC (Aspergillus fumigatus [39]) was 31.2 µM (≈ 14.7 µg/mL). For the same molecule, the MIC (Staphylococcus aureus [40]) was 62.5 µM (≈ 29.5 µg/mL) and the MIC (Enterococcus sp. [41]) was over 125 µM.

With `CC(=O)N[C@@H](Cc1ccccc1)C(=O)Oc1cc(Cl)ccc1C(=O)Nc1cccc(Cl)c1` the MIC (Mycobacterium kansasii [1]) was 4 µM (≈ 1.89 µg/mL), the MIC (Staphylococcus aureus [2]) was 125 µM (≈ 58.9 µg/mL) and the MIC (Trichosporon beigelii [3]) was 125 µM (≈ 58.9 µg/mL). The MIC (Pichia kudriavzevii [4]) was over 125 µM, the MIC (Candida albicans [5]) was over 125 µM and the MIC (Candida tropicalis [6]) was over 125 µM. For the same molecule, the MIC (Candida albicans [7]) was over 125 µM, the MIC [8] was 2 µM (≈ 0.943 µg/mL) and the MIC [9] was 4 µM (≈ 1.89 µg/mL). It also gave an MIC (Lichtheimia corymbifera [10]) of 62.5 µM (≈ 29.5 µg/mL), an MIC (Klebsiella pneumoniae [11]) of over 125 µM and an MIC [12] of 1 µM (≈ 0.471 µg/mL). It also gave an MIC (Mycobacterium kansasii [13]) of 2 µM (≈ 0.943 µg/mL), an MIC (Mycobacterium kansasii [14]) of 4 µM (≈ 1.89 µg/mL) and an MIC (Mycobacterium avium [15]) of 4 µM (≈ 1.89 µg/mL). It also gave an MIC (Staphylococcus aureus [16]) of 125 µM (≈ 58.9 µg/mL), an MIC (Mycobacterium kansasii [17]) of 1 µM (≈ 0.471 µg/mL) and an MIC (Candida tropicalis [18]) of over 125 µM. It also gave an MIC (Escherichia coli [19]) of over 125 µM, an MIC (Aspergillus fumigatus [20]) of over 125 µM and an MIC (Mycobacterium kansasii [21]) of 4 µM (≈ 1.89 µg/mL). The MIC (Staphylococcus aureus [22]) was 125 µM (≈ 58.9 µg/mL), the MIC (Lichtheimia corymbifera [23]) was over 125 µM and the MIC (Nakaseomyces glabratus [24]) was over 125 µM. The MIC (Mycobacterium avium [25]) was 8 µM (≈ 3.77 µg/mL), the MIC (Pichia kudriavzevii [26]) was over 125 µM and the MIC (Enterococcus sp. [27]) was 125 µM (≈ 58.9 µg/mL). The MIC [28] was 62.5 µM (≈ 29.5 µg/mL), the MIC (Trichosporon beigelii [29]) was over 125 µM and the MIC (Nakaseomyces glabratus [30]) was over 125 µM. It also gave an MIC [31] of 125 µM (≈ 58.9 µg/mL), an MIC [32] of over 125 µM and an MIC (Klebsiella pneumoniae [33]) of over 125 µM. It also gave an MIC (Mycobacterium avium [34]) of 1 µM (≈ 0.471 µg/mL), an MIC [35] of 62.5 µM (≈ 29.5 µg/mL) and an MIC (Escherichia coli [36]) of over 125 µM. The MIC (Mycobacterium kansasii [37]) was 8 µM (≈ 3.77 µg/mL), the MIC (Mycobacterium kansasii [38]) was 8 µM (≈ 3.77 µg/mL) and the MIC (Aspergillus fumigatus [39]) was over 125 µM. It also gave an MIC (Staphylococcus aureus [40]) of 31.2 µM (≈ 14.7 µg/mL) and an MIC (Enterococcus sp. [41]) of over 125 µM.
